# Reference: ChEMBL document CHEMBL4513216, “Probing the Open Global Health Chemical Diversity Library for Multistage-Active Starting Points for Next-Generation Antimalarials” (ACS Infect Dis, 2020)
# Assay: Toxicity liver stage against HepG2, at 10uM
# Format: cell-based
# Design: test concentration 10 uM, cell line HepG2-A16-CD81EGFP
# Conditions: human, HepG2-A16-CD81EGFP cells; read-out: INHIBITION
# Procedure, shortened: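 Uninfected HepG2-A16-CD81EGFP cells, 3 × 10^3 per well, 1536-well, plated on prespotted compound at 10 μM final, parasite-free screening media added to match infected plates; puromycin 10 μM positive, DMSO 0.5% negative; run in parallel with 48 h PbLuc assay at 37 °C, 5% CO2; viability by CellTiter-Glo luminescence, normalized to controls.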
row,SMILES,cytotoxicity at 10 µM [%]
1,COc1cc2c(cc1OC)C(=O)C(Sc1nncn1C)C2 (stereo not drawn),-5.65
2,Cc1cnc(CN(C)C2CCN(CCc3ccccn3)CC2)cn1,-12.1
3,CC(=O)N1CCCc2sc(C(=O)NC3CC3)nc21,-132
4,CN(C)CC(=O)N1Cc2ncn(C)c2C(COCC2CCOCC2)C1 (stereo not drawn),-71
5,CC[C@H]1CN(C(=O)c2cccnc2)CC[C@H]1CC(=O)NCCOC,5.26
6,CCOC(=O)c1cnn(-c2cc(Oc3cc(C)ccc3C)ncn2)c1N,11.3
7,COC(CNC(=O)CNC(=O)c1ccccc1)c1cccc(Cl)c1 (stereo not drawn),5.61
8,CCn1nc(NC(=O)Cn2ccc(C(C)=O)n2)c2ccccc21,12.8
9,CSCCC(Nc1nc(C)cc(C)n1)C(=O)NC(C)(C)CO (stereo not drawn),-5.15
10,Cc1[nH]nc2ncc(C(=O)N3CCN(CCC(C)C)CC3)cc12,0.977
11,CCNC(=O)N1CCc2ccc(NC(=O)NCc3ccsc3)cc21,-11.8
12,Cc1cc(C)n2c(CCCNS(=O)(=O)c3cccs3)nnc2n1,1.57
13,N#Cc1c(Cl)nsc1NCc1cccnc1OCC(F)(F)F,25.5
14,Cc1ccnc(C(NC(=O)c2oc(C)nc2C)C2CC2)n1 (stereo not drawn),-0.392
15,CCN(CC(C)C#N)C(=O)CSc1ccc(C(F)(F)F)cn1 (stereo not drawn),9.81
16,OC1(CNCCCN2CCCc3ccccc32)CNCCOC1 (stereo not drawn),13.2
17,CCC(=O)Nc1nnc(CCOc2ccccc2)s1,7.16
18,CCCc1nc(CN2CCCC2Cn2cccn2)cs1 (stereo not drawn),-4.45
19,Cc1cnc(N2CCc3cc(C(=O)O)c(N(C)C)nc3CC2)nc1,-104
20,CCC1CN(C(=O)NCCOc2ccc3c(c2)OCO3)CCO1 (stereo not drawn),-4.25
21,O=C(C1CC1)N1C[C@H]2CCCN(S(=O)(=O)c3cccc(F)c3)[C@H]2C1,5.11

row,SMILES,cytotoxicity at 10 µM [%]
1,CC(Nc1cccc(COCc2ccco2)c1)C(=O)NC(N)=O (stereo not drawn),-5.65
2,COCC(=O)NCc1cc2n(n1)CCCN(Cc1ccccc1SC)C2,2.04
3,CC(C)CN1C[C@@H](C(=O)O)C[C@@H](C(=O)NCc2ccncc2)C1,-147
4,O=C(NCc1nnc2ccccn12)N1CCOC(c2cccs2)C1 (stereo not drawn),1.64
5,O=C(NCc1cc[nH]n1)NCC(c1ccccc1Cl)N1CCCC1 (stereo not drawn),14.7
6,COCCNC(=O)CSc1nnc(OC(C)C)s1,-5.7
7,CCC1CN(C(=O)c2ccc(=O)[nH]n2)CCC(=O)N1Cc1ccccc1 (stereo not drawn),10.4
8,NCc1cn(CC2CCCN(C(=O)NCc3ccc(Cl)cc3)C2)nn1 (stereo not drawn),-22
9,Cc1cc(C(=O)N2CCn3cc(CN4CCN(C)CC4)nc3C2)no1,-74.7
10,CC(=O)N1CCC(c2nn(C)c3nccnc23)C1 (stereo not drawn),-21.1
11,c1ccc(Oc2ncccc2CNCc2ccccn2)cc1,-8.04
12,CN(CC1CCOC1)c1ccc(Br)cn1 (stereo not drawn),8.35
13,COc1ccccc1C(=O)N1CCN(C(=O)CCn2ccnc2)CC1,-148
14,COc1coc(C(=O)Nc2nc(-c3cccnc3)cs2)cc1=O,2.66
15,Cc1ccccc1CNC(=O)Cn1ncc2c1c(C)nn2C,9.71
16,CN(Cc1ccc(-n2cccn2)cc1)Cc1ncc[nH]1,1.79
17,Cc1cc2n(n1)CCN(c1nc(N(C)C)nc3c1CCNC3)C2,0.94
18,CC(C)c1nnc2n1CCN(CCC(=O)N1CCc3ccccc31)C2,-21.1
19,CNc1nc(C(=O)N2C[C@@H]3CCN(C)[C@@H]3C2)cs1,-10.8
20,CN1CCC(C)(CN(C)C(=O)c2ccc(CCC(C)(C)O)cc2)C1 (stereo not drawn),-11.2
21,CC(C)=CCC1(CO)CCCN(Cc2cnc(N3CCOCC3)nc2)C1 (stereo not drawn),-2.6

row,SMILES,cytotoxicity at 10 µM [%]
1,OC(CN(Cc1ccccc1)Cc1ccccn1)c1cccs1 (stereo not drawn),0.174
2,N#Cc1ccccc1N1CCCN(C(=O)CCn2cccn2)CC1,-13.1
3,O=C(CCC(=O)N1CCC(Oc2ncccc2Br)CC1)c1ccccc1,30.4
4,CN(Cc1ccco1)C(=O)CN1CCCC(Cn2cncn2)C1 (stereo not drawn),-4
5,COCCS(=O)(=O)NC(C)c1cccc(-n2cccn2)c1 (stereo not drawn),3.36
6,Cc1nccn1[C@@H]1CC[C@@H](NC(=O)Cn2c(C)nc3ccccc32)[C@H]1O,2.41
7,CC(C)n1c(=O)[nH]c2cn(-c3ccc(F)cc3)c(=O)n21,-7.74
8,Cc1nc(N)ncc1C(=O)N1CCCC(CCc2ccccc2F)C1 (stereo not drawn),-4.96
9,COc1cccc(C2CC(=O)Nc3c2cnn3C(C)(C)C)c1 (stereo not drawn),-8.54
10,CCC(C)C(=O)N(C)Cc1cc(F)ccc1N1CCC(OC)CC1 (stereo not drawn),-5.41
11,CCc1nnc(CN2CCOC(Cn3cccn3)C2)o1 (stereo not drawn),-8.15
12,Cc1ccc(CN2Cc3ccccc3OC3(CCC(CO)CC3)C2)s1 (stereo not drawn),-3.11
13,O=C(c1cc(-c2ccccc2)nc2onc(C3CC3)c12)N1CC[C@H](O)C1,-36.7
14,NC(=O)CN1CCCN(C(=O)COc2cccc(F)c2)CC1,-1.97
15,CN1CCN([C@@H]2CCN(Cc3ccc4cc(F)ccc4n3)C[C@H]2O)CC1,-4.1
16,COCc1cccc(CNC(=O)c2c(C)noc2C(C)C)c1,0.153
17,CC(C)NC(=O)c1nnn(-c2ccc(F)cc2)c1C1CC1,12.1
18,CC(C)c1nc(CCN(C)c2nccc(N3CCCC(O)C3)n2)no1 (stereo not drawn),-12
19,CCOc1nn(CC)cc1-c1nnc(SCc2ccccn2)n1C,-2.95
20,O=C(CCC1CCCC1)N1CCCC(c2ncc3c(n2)CCNC3)C1 (stereo not drawn),-23
21,OC1CCN(C2CCN(Cc3cnc(-c4cccs4)nc3)CC2)CC1,-9.77

row,SMILES,cytotoxicity at 10 µM [%]
1,CC(C)NC(=O)CNC(=O)c1csc(Cc2ccccc2F)n1,-4.44
2,c1ccc(CN2CCC(c3nccnc3-n3ccnc3)CC2)cc1,-19.6
3,CN1CCN(C(=O)c2ncn3c2CN(C)S(=O)(=O)c2ccccc2-3)CC1,-153
4,Cn1cc(N2CCCC(SCc3ccco3)C2=O)cn1 (stereo not drawn),17.3
5,Cc1cc(C)c2nc(CN3CC[C@@H](O)C3)cc(O)c2c1,-6.23
6,CCN(CC)c1nc(C)cc(C(=O)Nc2ccc(Br)cc2)n1,6.46
7,CC(C)(C)Nc1c(C2CCN(C(=O)C3CC3)CC2)nc2ccccn12,4.58
8,CCCN1CCC(Nc2cc(-c3ccccc3)ccc2OC)CC1,0.906
9,NS(=O)(=O)CCN1CCN(c2cc(F)ccc2F)CC1,-14.4
10,COC(=O)c1cccc(S(=O)(=O)N2CSCC2C(=O)N(C)C2CC2)c1 (stereo not drawn),5.15
11,Cc1cc(CSC2CCCN(c3cnn(C)c3)C2=O)no1 (stereo not drawn),29.7
12,COc1ccnc(N2CCN(C(=O)c3csnn3)CC2)n1,-0.581
13,Cn1cc(CN2CCC3(CC2)CCN(C(=O)c2cscn2)CC3)cn1,-0.937
14,CCOc1ccc(CNC(C)c2ccc3[nH]c(=O)[nH]c3c2)cc1 (stereo not drawn),-7.79
15,CC(C)n1nc(Cn2cccc2)c2c1CN(Cc1ccoc1)C2,1.49
16,COCCCN1CC2(CCCN(c3ncnc4[nH]cnc34)C2)CCC1=O (stereo not drawn),-2.95
17,Cc1cccc(CN2C[C@@H]3COC[C@]3(CNC(=O)C3CC3)C2)c1,-107
18,CNC(=O)c1cn[nH]c1C1CCN(Cc2cn(C)nc2C)C1 (stereo not drawn),-24.3
19,CCn1cc(CN2CCCCC2CCn2ccnc2C)cc1C#N (stereo not drawn),-3.09
20,CNc1nc(CNC(=O)Nc2ccc(OC)cc2C)cs1,-8.17
